An excerpt weighted towards active compounds, which were near 2.4% of everything screened.
SENP1 FRET inh – SENP1 (human) catalytic domain inhibition; Q9P0U3; recombinant SENP1 catalytic domain, CyPet-SUMO1-YPet FRET cleavage; inhibition, % at 10 µM; hit rate 0.21% among 360,000;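 active = inhibition at least 30% at 10 µM, raw YFP signal under a set limit, fluorescence ratio 0.5 to 1.5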;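 note: 0% = enzyme with DMSO and 100% = no enzyme wells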
Target sequence (Q9P0U3 419-644 limits assumed): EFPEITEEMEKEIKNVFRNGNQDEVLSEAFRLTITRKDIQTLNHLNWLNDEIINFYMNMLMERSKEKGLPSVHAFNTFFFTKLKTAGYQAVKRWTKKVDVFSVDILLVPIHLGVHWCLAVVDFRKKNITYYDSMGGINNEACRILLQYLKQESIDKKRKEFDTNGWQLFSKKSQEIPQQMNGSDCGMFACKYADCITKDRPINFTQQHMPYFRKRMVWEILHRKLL
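Compound: 10 µM single point, 0.5% DMSO; Test system: hSENP1 catalytic domain, recombinant; Timing: 50 min reaction at room temperature; Technique: FRET, CFP and YFP emission; Control set: no-enzyme wells low, DMSO-plus-enzyme wells high control.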
Myeloid diff 2 – myeloid differentiation induction; calls only at 10 µM; AID 624256; ER-HoxA9 myeloid progenitors, lysozyme-GFP differentiation, flow cytometry; hit rate 1% among 360,000;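 active = normalized GFP-positive differentiation at or above the plate's own cutoff, the solvent-only control mean plus 3 SD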;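 note: cells exposed to compound for four days before flow analysis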
beta cell repl – induces beta-cell replication in MIN6 cells | MIN6 cells proliferation, ATPlite luminescence, 48 h; cells starved in 0.2% serum; 100% = growth in 10% serum | proliferation, % at 10 µM | hit rate 0.29% among 330,000 | AID 2380;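 active = compounds whose signal lies at least 3.5 SD above the mean of all wells on their plate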;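 note: 0% = DMSO-treated cells in low-serum medium and 100% = 10% serum control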
DAGLB inh – blocks human DAGLB lipase activity; Q8NCG7; AID 504411; inhibition, % at 5.17 µM; HEK293T DAGLB membrane lysate, EnzChek fluorogenic substrate; hit rate 0.059% among 340,000; in the data active = inhibition above about 34%;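 note: 0% = enzyme with vehicle and 100% = wells lacking enzyme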
MT1-MMP act inh – inhibitors of human MT1-MMP activation; P50281; hit rate 0.061% among 360,000; HT1080 RFP-PRO-GFP cells, GFP/RFP ratio fluorescence, overnight; percent of plate control window, DMSO zero; GFP/RFP ratio change, % at 20 µM; AID 651647;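 active = GFP/RFP ratio change of at least 30% with cell ATP level not reduced by more than half and red fluorescence within 50% of control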
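Material: RFP-PRO-GFP reporter HT1080 cells. Dosing: single-point 20 µM compound, 1% DMSO. Controls: DMSO and RFP-L50D-GFP cell wells. Timing: cells overnight before dosing, compound overnight, 37 °C, 5% CO2. Measure: GFP/RFP fluorescence ratio.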
NRP1-CendR mod – modulators of CendR peptide binding to human neuropilin-1; O14786; FAM-RPARPAR peptide binding to NRP-1, fluorescence polarization; inhibition, % at 25 µM; hit rate 0.85% among 360,000;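 active = inhibition or corrected inhibition above about 18%, plus a signal ratio from 0.5 to 1.5, limit read from the data, passing the limit was not always enough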
Myeloid diff CP1 – myeloid differentiation induction; shares compounds with Myeloid diff 2; ER-HoxA9 myeloid progenitors, GFP/Mac1 double-positive flow; calls only; hit rate 2% among 2,300; AID 651706;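 active = share of green or green-and-red cells above 9 and 9% in run 1 or 4 and 3% in run 2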
GFP autofluor – counter-screen for myeloid differentiation promoters: compound fluorescence. AID 651707. hit rate 7.4% among 2,300. fluorescence response, % (test concentration not listed). ER-HoxA9 myeloid progenitors, no estrogen, GFP autofluorescence flow cytometry; vehicle wells 0%, positive control 100%. shares compounds with Myeloid diff 2;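 active = over 5% cells positive for green fluorescent reporter, or over 2% positive for both it and APC stain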;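 note: range taken on the double positive population between DMSO and positive control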
* marks the source's active call; other numbers are inactive results.

`CC(=O)NN1C(=O)c2ccc3c4c(ccc(c24)C1=O)C(=O)N(NC(C)=O)C3=O` gave SENP1 FRET inh 0.9, Myeloid diff 2 active, beta cell repl -5.7, DAGLB inh 0.3, MT1-MMP act inh 0.8, NRP1-CendR mod 9.2, Myeloid diff CP1 inactive and GFP autofluor 0.0.
CCOc1ccc(NC(=O)CCNS(=O)(=O)c2ccc3c(c2)c(=O)n(C)c(=O)n3C)cc1 was read as SENP1 FRET inh 2.6, Myeloid diff 2 inactive, beta cell repl -2.1, DAGLB inh 0.8, MT1-MMP act inh -3.1 and NRP1-CendR mod -2.1.
Screening O=C(CSc1nnc2scc(-c3ccccc3)n12)N1CCCc2ccccc21 returned SENP1 FRET inh 1.1, Myeloid diff 2 inactive, beta cell repl 3.5, DAGLB inh -0.6, MT1-MMP act inh 2.8, NRP1-CendR mod 5.9, Myeloid diff CP1 inactive and GFP autofluor 0.5.
CCOC(=O)C1=C(CSc2nccn2C)NC(=O)NC1c1ccc2c(c1)OCO2 (stereo unspecified) was read as SENP1 FRET inh 0.9, Myeloid diff 2 inactive, beta cell repl -2.6, DAGLB inh 2.2, MT1-MMP act inh -0.3 and NRP1-CendR mod 11.0.
c1ccc2c(c1)NCCS2 was read as SENP1 FRET inh 8.4, Myeloid diff 2 active, beta cell repl -1.9, DAGLB inh -1.1, MT1-MMP act inh -55.5, NRP1-CendR mod 6.6, Myeloid diff CP1 inactive and GFP autofluor 0.4.
Screening Cc1ccc(NC(=O)CN(C)C(=O)COC(=O)c2ccc(NC(=O)CC#N)cc2)cc1 returned SENP1 FRET inh -15.7, Myeloid diff 2 inactive, beta cell repl -1.5, DAGLB inh -0.5, MT1-MMP act inh -2.6 and NRP1-CendR mod -14.3.
`COc1ccc2c(c1OC)C(=O)OC2C/C(=N\NC(N)=O)c1ccccc1` (stereo unspecified) gave SENP1 FRET inh 1.2, Myeloid diff 2 inactive, beta cell repl -0.6, DAGLB inh -0.3, MT1-MMP act inh 3.9 and NRP1-CendR mod -7.8.
`O=C(/C=C/c1ccc([N+](=O)[O-])cc1)NCc1ccccn1` gave SENP1 FRET inh 0.3, Myeloid diff 2 inactive, beta cell repl -2.5, DAGLB inh 0.4, MT1-MMP act inh 0.9 and NRP1-CendR mod 3.5.
`Oc1[nH]c2ccccc2c1N=Nc1nc(Nc2ccccc2)nc(N2CCOCC2)n1` gave SENP1 FRET inh 5.7, Myeloid diff 2 inactive, beta cell repl -5.5, DAGLB inh 0.6, MT1-MMP act inh 6.5 and NRP1-CendR mod 13.1.
Screening O=C(N/N=C/c1ccc([N+](=O)[O-])o1)c1cc2ccccc2o1 returned SENP1 FRET inh -4.8, Myeloid diff 2 inactive, beta cell repl -6.2, DAGLB inh -1.4, MT1-MMP act inh -11.3, NRP1-CendR mod -14.5, Myeloid diff CP1 inactive and GFP autofluor 0.0.
`COc1cccc(-c2cnc3c(NC(C)=O)cc(-c4cccc(C(=O)NCCO)c4)cn23)c1` gave SENP1 FRET inh -3.3, Myeloid diff 2 inactive, MT1-MMP act inh 3.5 and NRP1-CendR mod -3.0.
CC(=O)Oc1ccc2c(c1)C(=O)CCCCCC(=O)O2 was read as SENP1 FRET inh 1.8, Myeloid diff 2 inactive, DAGLB inh -0.8, MT1-MMP act inh 2.7 and NRP1-CendR mod 11.0.
`CCOC(=O)c1cc(S(=O)(=O)Nc2ccc(F)cc2F)cn1C` gave SENP1 FRET inh 0.1, Myeloid diff 2 inactive, beta cell repl 0.8, DAGLB inh -1.5, MT1-MMP act inh 0.3 and NRP1-CendR mod -9.9.
For COc1cc2c(cc1N/C=C(\C#N)c1nc(-c3ccc(F)cc3)cs1)oc1ccccc12 the results were SENP1 FRET inh -37.8, Myeloid diff 2 active, beta cell repl 0.3, DAGLB inh -0.1, MT1-MMP act inh -14.6, NRP1-CendR mod 5.4, Myeloid diff CP1 inactive and GFP autofluor 7.2*.
For Cc1cc(C)n(-c2cc(N3CCN(S(=O)(=O)c4ccc(Br)cc4)CC3)ccc2[N+](=O)[O-])n1 the results were SENP1 FRET inh -1.7, Myeloid diff 2 inactive, beta cell repl 0.0, DAGLB inh -3.5, MT1-MMP act inh 2.1, NRP1-CendR mod -0.3, Myeloid diff CP1 inactive and GFP autofluor 0.0.
Cc1nn(Cc2ccc([N+](=O)[O-])cc2)c(=O)n1-c1ccc(Cl)cc1 was read as SENP1 FRET inh 3.2, Myeloid diff 2 active, beta cell repl -1.2, DAGLB inh 0.6, MT1-MMP act inh 0.1, NRP1-CendR mod 7.3, Myeloid diff CP1 inactive and GFP autofluor 0.0.
Cc1cccc(N2CCN(C(=O)NCc3ccc(Cl)cc3)CC2)c1 was read as SENP1 FRET inh 2.4, Myeloid diff 2 inactive, beta cell repl -3.7, DAGLB inh -7.4, NRP1-CendR mod 9.2, Myeloid diff CP1 inactive and GFP autofluor 0.0.
For CCOc1cc(C(=O)Nc2ccc(C)cc2O)ccc1OCC(=O)N1CCOCC1 the results were SENP1 FRET inh -2.7, Myeloid diff 2 active, beta cell repl 3.0, DAGLB inh 1.5, MT1-MMP act inh -6.9, NRP1-CendR mod -25.0, Myeloid diff CP1 inactive and GFP autofluor 2.2.
Screening CCCCn1c(=O)[nH]c2c(oc3ccccc32)c1=O returned SENP1 FRET inh -2.1, Myeloid diff 2 active, beta cell repl -4.6, DAGLB inh 3.2, MT1-MMP act inh -2.5, NRP1-CendR mod -1.1, Myeloid diff CP1 inactive and GFP autofluor 0.0.
For CC1CN(c2ncnc3c2oc2ccccc23)CC(C)O1 (stereo unspecified) the results were SENP1 FRET inh 1.4, Myeloid diff 2 inactive, beta cell repl 0.0, DAGLB inh -1.8, MT1-MMP act inh 0.0 and NRP1-CendR mod 4.3.
Screening COc1ccc(C(=O)c2ccc(OC)c(OC)c2)cc1OC returned SENP1 FRET inh -1.1, Myeloid diff 2 inactive, beta cell repl 1.2, DAGLB inh -1.4, MT1-MMP act inh 1.9 and NRP1-CendR mod 5.1.
CCOc1ccc(Br)cc1C1=CC(=O)C[C@H](c2ccc(OC)cc2)C1 was read as SENP1 FRET inh 3.2, Myeloid diff 2 inconclusive, beta cell repl -6.6, DAGLB inh -7.6, MT1-MMP act inh -0.8 and NRP1-CendR mod 8.5.
`Oc1ccccc1N=Cc1sc2ccccc2c1Cl` gave SENP1 FRET inh 1.5, Myeloid diff 2 active, beta cell repl -1.8, DAGLB inh -0.2, MT1-MMP act inh -5.5, NRP1-CendR mod -15.5, Myeloid diff CP1 inactive and GFP autofluor 0.0.
`Cc1ccc(NC(=O)Cn2nnc(C(=O)NCc3cccs3)c2N)cc1F` gave SENP1 FRET inh -0.3, Myeloid diff 2 active, beta cell repl -1.3, DAGLB inh 1.9, MT1-MMP act inh 2.1, NRP1-CendR mod -4.1, Myeloid diff CP1 inactive and GFP autofluor 0.2.
